Assay results published in ChEMBL document CHEMBL5303300, “EUbOPEN Chemogenomics Library - Multiplex” (2023).
Several values for one entry are separate records, joined by “and”; a condition that tells them apart may be missing. Equal values may be shown once.

Tested on: Fibroblast
Experiment: Multiplex assay against human fibroblast
Type: toxicity, cell-based
Conditions: number of replicates 2
In short: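 Compound was added to live cells that had been stained at seeding with Hoechst33342, BioTracker Green Microtubule Cytoskeleton Dye, MitoTracker Red and Annexin V Alexa Fluor 680, and imaging followed on a CQ1 microscope at 37°C and 5% CO2. CellPathfinder machine-learning gating divided cells into Hoechst high-intensity objects or normal cells, normal cells into healthy, pyknosed or fragmented nuclei, and pyknosed cells into mitotic or apoptotic. Tubulin, mitochondrial-mass and membrane-permeability phenotypes are per cents of healthy-nucleus cells.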

[1] = 12 h, 1 µM, compound concentration 1 uM
[2] = 12 h, 10 µM, compound concentration 10 uM
[3] = 24 h, 1 µM, compound concentration 1 uM
[4] = 24 h, 10 µM, compound concentration 10 uM
[5] = 48 h, 1 µM, compound concentration 1 uM
[6] = 48 h, 10 µM, compound concentration 10 uM

Cc1cc(C2CCCNC2)ccc1Nc1ncc(Br)c(NCc2cccc3c2C(C)(C)C(=O)N3)n1 (stereo not given)
Population Apoptotic (%) [1]: 58% and 42% | Population Fragmented Nuclei (%) [1]: 10% | Population Healthy Nuclei (%) [1]: 61% and 64% | Population Hoechst High Intensity Objects (%) [1]: 0% | Population Membrane Permeable-Phenotype (%) [1]: 13% and 5% | Population Mitochondria Different-Phenotype (%) [1]: 5% and 3% | Population Mitotic Cells (%) [1]: 42% and 57% | Population Normal (%) [1]: 99% and 100% | Population Pyknosed Nuclei (%) [1]: 27% and 25% | Population Tubulin-Different-Phenotype (%) [1]: 50% and 49% | Total Cell Count [1]: 184 and 193 | Population Apoptotic (%) [2]: 40% and 38% | Population Fragmented Nuclei (%) [2]: 29% and 27% | Population Healthy Nuclei (%) [2]: 59% and 56% | Population Hoechst High Intensity Objects (%) [2]: 1% and 0% | Population Membrane Permeable-Phenotype (%) [2]: 9% and 11% | Population Mitochondria Different-Phenotype (%) [2]: 2% and 5% | Population Mitotic Cells (%) [2]: 60% and 61% | Population Normal (%) [2]: 98% and 99% | Population Pyknosed Nuclei (%) [2]: 10% and 15% | Population Tubulin-Different-Phenotype (%) [2]: 82% and 69% | Total Cell Count [2]: 382 and 328 | Population Apoptotic (%) [3]: 57% and 62% | Population Fragmented Nuclei (%) [3]: 8% and 14% | Population Healthy Nuclei (%) [3]: 71% and 60% | Population Hoechst High Intensity Objects (%) [3]: 0% | Population Membrane Permeable-Phenotype (%) [3]: 3% and 7% | Population Mitochondria Different-Phenotype (%) [3]: 6% and 12% | Population Mitotic Cells (%) [3]: 42% and 38% | Population Normal (%) [3]: 100% and 99% | Population Pyknosed Nuclei (%) [3]: 20% and 25% | Population Tubulin-Different-Phenotype (%) [3]: 43% and 46% | Total Cell Count [3]: 198 and 199 | Population Apoptotic (%) [4]: 65% and 74% | Population Fragmented Nuclei (%) [4]: 17% and 10% | Population Healthy Nuclei (%) [4]: 59% and 62% | Population Hoechst High Intensity Objects (%) [4]: 1% and 0% | Population Membrane Permeable-Phenotype (%) [4]: 7% and 2% | Population Mitochondria Different-Phenotype (%) [4]: 21% and 31% | Population Mitotic Cells (%) [4]: 34% and 25% | Population Normal (%) [4]: 98% and 99% | Population Pyknosed Nuclei (%) [4]: 22% and 27% | Population Tubulin-Different-Phenotype (%) [4]: 86% and 79% | Total Cell Count [4]: 279 and 234 | Population Apoptotic (%) [5]: 70% and 65% | Population Fragmented Nuclei (%) [5]: 11% and 16% | Population Healthy Nuclei (%) [5]: 73% and 63% | Population Hoechst High Intensity Objects (%) [5]: 0% | Population Membrane Permeable-Phenotype (%) [5]: 3% | Population Mitochondria Different-Phenotype (%) [5]: 3% and 9% | Population Mitotic Cells (%) [5]: 29% and 34% | Population Normal (%) [5]: 100% | Population Pyknosed Nuclei (%) [5]: 15% and 20% | Population Tubulin-Different-Phenotype (%) [5]: 39% and 30% | Total Cell Count [5]: 180 and 175 | Population Apoptotic (%) [6]: 93% and 96% | Population Fragmented Nuclei (%) [6]: 11% and 16% | Population Healthy Nuclei (%) [6]: 40% and 48% | Population Hoechst High Intensity Objects (%) [6]: 6% and 2% | Population Mitochondria Different-Phenotype (%) [6]: 53% and 52% | Population Mitotic Cells (%) [6]: 6% and 3% | Population Normal (%) [6]: 93% and 97% | Population Pyknosed Nuclei (%) [6]: 48% and 34% | Population Tubulin-Different-Phenotype (%) [6]: 83% and 78% | Total Cell Count [6]: 164 and 169

CS(=O)(=O)c1ccc(C(=O)Nc2cccc(COc3ccc(Br)cc3CN[C@H]3CCC[C@@H]3O)c2)c(Cl)c1.O=CO
Population Apoptotic (%) [1]: 24% and 46% | Population Healthy Nuclei (%) [1]: 71% and 64% | Population Hoechst High Intensity Objects (%) [1]: 0% | Population Mitotic Cells (%) [1]: 75% and 53% | Population Normal (%) [1]: 99% and 100% | Population Pyknosed Nuclei (%) [1]: 20% | Total Cell Count [1]: 223 and 167 | Population Apoptotic (%) [2]: 52% and 50% | Population Healthy Nuclei (%) [2]: 43% and 57% | Population Hoechst High Intensity Objects (%) [2]: 1% and 0% | Population Mitotic Cells (%) [2]: 47% and 50% | Population Normal (%) [2]: 98% and 99% | Population Pyknosed Nuclei (%) [2]: 42% | Total Cell Count [2]: 187 and 221 | Population Apoptotic (%) [3]: 44% and 73% | Population Healthy Nuclei (%) [3]: 68% and 59% | Population Hoechst High Intensity Objects (%) [3]: 0% | Population Normal (%) [3]: 100% | Total Cell Count [3]: 219 and 171 | Population Apoptotic (%) [4]: 62% and 72% | Population Healthy Nuclei (%) [4]: 58% and 51% | Population Hoechst High Intensity Objects (%) [4]: 0% | Population Mitotic Cells (%) [4]: 37% and 27% | Population Normal (%) [4]: 99% and 97% | Population Pyknosed Nuclei (%) [4]: 32% | Total Cell Count [4]: 202 and 182 | Population Apoptotic (%) [5]: 75% and 70% | Population Healthy Nuclei (%) [5]: 70% and 68% | Population Hoechst High Intensity Objects (%) [5]: 0% | Population Mitotic Cells (%) [5]: 24% and 29% | Population Normal (%) [5]: 99% and 100% | Population Pyknosed Nuclei (%) [5]: 20% | Total Cell Count [5]: 218 and 154 | Population Apoptotic (%) [6]: 87% and 86% | Population Healthy Nuclei (%) [6]: 71% and 55% | Population Hoechst High Intensity Objects (%) [6]: 0% and 1% | Population Normal (%) [6]: 99% and 98% | Population Pyknosed Nuclei (%) [6]: 20% | Total Cell Count [6]: 197 and 190

CCc1cnn2c(NCc3ccc[n+]([O-])c3)cc(N3CCCCC3CCO)nc12 (stereo not given)
Population Apoptotic (%) [1]: 35% and 55% | Population Fragmented Nuclei (%) [1]: 7% and 13% | Population Healthy Nuclei (%) [1]: 73% and 62% | Population Hoechst High Intensity Objects (%) [1]: 0% | Population Membrane Permeable-Phenotype (%) [1]: 3% and 4% | Population Mitochondria Different-Phenotype (%) [1]: 1% and 0% | Population Mitotic Cells (%) [1]: 65% and 44% | Population Normal (%) [1]: 100% | Population Pyknosed Nuclei (%) [1]: 19% and 23% | Population Tubulin-Different-Phenotype (%) [1]: 13% and 9% | Total Cell Count [1]: 209 and 219 | Population Apoptotic (%) [2]: 42% and 55% | Population Fragmented Nuclei (%) [2]: 6% and 7% | Population Healthy Nuclei (%) [2]: 75% | Population Hoechst High Intensity Objects (%) [2]: 0% | Population Membrane Permeable-Phenotype (%) [2]: 5% and 7% | Population Mitochondria Different-Phenotype (%) [2]: 2% and 3% | Population Mitotic Cells (%) [2]: 57% and 44% | Population Normal (%) [2]: 99% and 100% | Population Pyknosed Nuclei (%) [2]: 17% and 16% | Population Tubulin-Different-Phenotype (%) [2]: 31% and 26% | Total Cell Count [2]: 191 and 174 | Population Apoptotic (%) [3]: 59% and 63% | Population Fragmented Nuclei (%) [3]: 9% and 13% | Population Healthy Nuclei (%) [3]: 68% and 67% | Population Hoechst High Intensity Objects (%) [3]: 0% | Population Membrane Permeable-Phenotype (%) [3]: 7% and 3% | Population Mitochondria Different-Phenotype (%) [3]: 2% and 0% | Population Mitotic Cells (%) [3]: 40% and 36% | Population Normal (%) [3]: 100% | Population Pyknosed Nuclei (%) [3]: 22% and 19% | Population Tubulin-Different-Phenotype (%) [3]: 18% and 10% | Total Cell Count [3]: 188 and 213 | Population Apoptotic (%) [4]: 68% and 52% | Population Fragmented Nuclei (%) [4]: 8% and 9% | Population Healthy Nuclei (%) [4]: 77% and 75% | Population Hoechst High Intensity Objects (%) [4]: 0% | Population Membrane Permeable-Phenotype (%) [4]: 10% and 4% | Population Mitochondria Different-Phenotype (%) [4]: 2% and 6% | Population Mitotic Cells (%) [4]: 32% and 48% | Population Normal (%) [4]: 100% | Population Pyknosed Nuclei (%) [4]: 13% and 15% | Population Tubulin-Different-Phenotype (%) [4]: 43% and 38% | Total Cell Count [4]: 181 and 162 | Population Apoptotic (%) [5]: 65% and 64% | Population Fragmented Nuclei (%) [5]: 9% and 12% | Population Healthy Nuclei (%) [5]: 55% and 61% | Population Hoechst High Intensity Objects (%) [5]: 0% | Population Membrane Permeable-Phenotype (%) [5]: 8% and 9% | Population Mitochondria Different-Phenotype (%) [5]: 0% and 3% | Population Mitotic Cells (%) [5]: 34% and 35% | Population Normal (%) [5]: 100% and 99% | Population Pyknosed Nuclei (%) [5]: 35% and 26% | Population Tubulin-Different-Phenotype (%) [5]: 15% and 17% | Total Cell Count [5]: 188 and 216 | Population Apoptotic (%) [6]: 73% and 63% | Population Fragmented Nuclei (%) [6]: 11% and 6% | Population Healthy Nuclei (%) [6]: 63% | Population Hoechst High Intensity Objects (%) [6]: 0% | Population Membrane Permeable-Phenotype (%) [6]: 14% and 20% | Population Mitochondria Different-Phenotype (%) [6]: 1% and 4% | Population Mitotic Cells (%) [6]: 26% and 36% | Population Normal (%) [6]: 100% and 99% | Population Pyknosed Nuclei (%) [6]: 25% and 29% | Population Tubulin-Different-Phenotype (%) [6]: 43% and 41% | Total Cell Count [6]: 179 and 149
